Data published in ChEMBL document CHEMBL4513216, “Probing the Open Global Health Chemical Diversity Library for Multistage-Active Starting Points for Next-Generation Antimalarials” (ACS Infect Dis, 2020).

Experiment: Toxicity liver stage against HepG2, at 10uM
Format: cell-based
Design: test concentration 10 uM, cell line HepG2-A16-CD81EGFP
Settings: human, HepG2-A16-CD81EGFP cells; read-out: INHIBITION
In short: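 Uninfected HepG2-A16-CD81EGFP cells, 3 × 10^3 per well, 1536-well, plated on prespotted compound at 10 μM final, parasite-free screening media added to match infected plates; puromycin 10 μM positive, DMSO 0.5% negative; run in parallel with 48 h PbLuc assay at 37 °C, 5% CO2; viability by CellTiter-Glo luminescence, normalized to controls.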

Row | SMILES | cytotoxicity at 10 µM [%]
1 | COc1ccc(CN2CC(=O)N(c3ccc(C)cc3)CC2C)cc1O (stereo unspecified) | 4.84
2 | Cc1cnc(C(=O)N2CCNCC2C(=O)NCc2ccncc2)cn1 (stereo unspecified) | 0.89
3 | CCNC(=O)C1CN(Cc2c(-c3cc(C)on3)nn(C)c2Cl)CCO1 (stereo unspecified) | -4.37
4 | COCCN1CCCC(O)(CN2CCCN(c3ncccn3)CC2)C1=O (stereo unspecified) | -3.95
5 | Cn1nccc1NC(=O)Cn1ccc(-c2ccc3c(c2)OCO3)n1 | -6.74
6 | Cn1ccc2ccc(C(=O)N3CCC[C@H]3C(=O)N3CCOCC3)cc21 | -0.829
7 | Cc1sc2nc(CCN)nc(N(C)CCCC3CCCO3)c2c1C (stereo unspecified) | -6.01
8 | CCc1ncc(C(=O)NCCN(C)S(C)(=O)=O)cn1 | 4.03
9 | CCCn1ccnc1CNC(=O)C1COc2cc(OC)ccc2C1 (stereo unspecified) | 1.61
10 | FC(F)(F)CCc1ccnc(NC2CCOC2)n1 (stereo unspecified) | 16.4
11 | CC(C)c1nc(Cn2cncn2)n(-c2ccccn2)n1 | -1.03
12 | COc1cc(C)cc(C(C(=O)O)N(C)Cc2ccncc2C)c1OC (stereo unspecified) | 0.231
13 | CN1CCCN(C(=O)c2csc3nc(-c4ccc(Cl)cc4)cn23)CC1 | 2.14
14 | COc1cccc(OCC2CCCN(C(=O)c3cnc(C)nc3O)C2)c1 (stereo unspecified) | -15.8
15 | CCCc1n[nH]cc1C(=O)N1CCC(c2nccn2CCOC)CC1 | -15.3
16 | Cc1cc(CN2CCC(CNC(=O)c3nccc4ccccc34)C2)[nH]n1 (stereo unspecified) | 14.1
17 | CCn1cc(CN(C)S(=O)(=O)c2cnn(CC)c2C)c(C)n1 | 3.13
18 | O=C(NCCn1ccnc1)c1ccn(-c2ccc(F)cc2)n1 | -1.03
19 | CCc1noc(CN2CCN(C(=O)c3ccccc3F)CC2)n1 | -23.2

Row | SMILES | cytotoxicity at 10 µM [%]
20 | Cc1nn(-c2ccccc2)cc1C(=O)N1CCCC1c1cnn(C)c1 (stereo unspecified) | -1.86
21 | Cc1nn(CC(C)C)c(N(C)C)c1CNCc1ccnn1C | -22.3
22 | Cc1cnn(CCNCc2csc(-c3ccc(C(N)=O)cc3)n2)c1 | -7.75
23 | CC(C)c1cc(NC(=O)CNC2CCCN(c3cccnn3)C2)on1 (stereo unspecified) | -1.79
24 | O=C(Cc1noc2ccccc12)N1CCC(Nc2cccnn2)CC1 | -7.85
25 | Cc1nccn1C1CCCN(C(=O)c2cccc(-n3cccc3)c2)C1 (stereo unspecified) | -23
26 | COc1c(CNCc2ccc(CS(C)(=O)=O)cc2)c(C)nn1C | -4.47
27 | O=C(CSCc1ccncc1)NCc1csc(Br)c1 | -6.57
28 | Cc1cnn(CC2CCCN2C(=O)c2nccnc2N)c1 (stereo unspecified) | -27.6
29 | COc1ccccc1CC1CCCN(CCC(N)=O)C1 (stereo unspecified) | -5.06
30 | CN(Cc1ncc(-c2ccccc2)o1)C1CCCN(c2cccnn2)C1 (stereo unspecified) | -29.1
31 | CCc1c(C(=O)N2CCN(c3ncccn3)CC2)cnn1C(C)(C)C | -1.91
32 | CN(CC(=O)N1CCC(Oc2ccccc2)CC1)c1cnccn1 | 2.12
33 | Cc1ncc2c(n1)CN(Cc1nnc(Cc3ccccc3)o1)CC2 | 1.13
34 | c1sc(C2CCCC2)nc1CN1CCn2c(nnc2C2CC2)C1 | -1.62
35 | Cc1ccc(NC2CCN(C(=O)CC3CCCO3)CC2)nn1 (stereo unspecified) | -10.5
36 | O=C(CN1CCC(c2cccc(F)c2)C1)NCc1ccco1 (stereo unspecified) | -7.88
37 | O=C(CN1CCCCC1Cn1cncn1)NCCc1ccc(F)cc1 (stereo unspecified) | -1.65
38 | OC(CN1CCC(c2ccn[nH]2)CC1)c1cccc(F)c1 (stereo unspecified) | -7.64

Row | SMILES | cytotoxicity at 10 µM [%]
39 | Cc1ccccc1CC(=O)N(C)C1CCN(c2ccccn2)CC1 | -2.74
40 | CCCc1noc(CN2CCCC2c2c(C)nn(C)c2OC)n1 (stereo unspecified) | 9.94
41 | Cc1cnn(C2CCCN(C(=O)c3cccc(Cn4ccnc4)c3)C2)c1 (stereo unspecified) | -1.03
42 | CCc1nccn1C1CCCN(C(=O)c2cc3nc(C)ccc3o2)C1 (stereo unspecified) | -15.5
43 | CC(C)c1nnc2n1CCN(C(=O)c1ccc(-n3cnnc3)cc1)C2 | -11.5
44 | O[C@@H]1CN(Cc2cccc(F)c2)CC[C@H]1NCc1ccccn1 | -1.6
45 | OC1(c2ccc(F)cc2)CCN(Cc2ccccc2N2CCCC2)CC1 | 20.5
46 | CNC(=O)CN1CCOCC2(CCCN(CCc3ccccc3)C2)C1 (stereo unspecified) | 0.0221
47 | CC1c2ncc(Cn3cccn3)n2CCN1S(C)(=O)=O (stereo unspecified) | -99.2
48 | C1CC(CN2CCc3c(nnn3CC3CC3)C2COCC2CC2)C1 (stereo unspecified) | 7.61
49 | Cc1cccc(COC[C@@H]2CC[C@H]3[C@H](CCN3Cc3ccco3)O2)n1 | -9.81
50 | O=C(NC1CC1)N1CCC2(CC1)CC(N1CCOCC1)c1ccccc12 (stereo unspecified) | -109
51 | CN1CC[C@]2(CN(CC3CCOCC3)C[C@H]2c2ccccc2)C1=O | -1.18
52 | COc1c(CNCc2cccc(Cn3ccnc3C)c2)c(C)nn1C | 23.8
53 | O=C(NCC1COCc2c(-c3cccnc3)nnn2C1)c1cccs1 (stereo unspecified) | 2.93
54 | CN(C)CC1[C@H]2CN(C(=O)c3cc(=O)[nH]c4ccc(F)cc34)C[C@@H]12 (stereo partly specified) | -6.68
55 | COC1[C@@H]2CC[C@H]1CN(c1nc(C)nc3ccsc13)C2 (stereo partly specified) | 18
56 | COc1ccc(-n2cc3nc(N)[nH]cc-3c2=O)cc1Cl | 17.7
